In ChEMBL document CHEMBL1139167, “Synthesis and evaluation of diverse thio avarol derivatives as potential UVB photoprotective candidates” (Bioorg Med Chem Lett, 2007):
Activity calls are given as the source filed them. The calls are words filed in the database; no cut-off is given here.

Legend:
[1] = Toxicity assessed as inhibition of cell viability of UVB irradiated human HaCaT cells at 10 uM administered 2 hrs before irradiation by MTT assay; assay type: cell-based; settings: read-out: Inhibition
Outline: (§1)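 HaCaT cells in DMEM/10% FBS were pretreated with compounds in ethanol (final ≤0.1%) 2 h before a single 40–50 mJ/cm² UVB dose. Viability was read by MTT reduction to formazan 24 h after irradiation. Inhibition is expressed relative to maximal viability of drug-free samples, means ± SEM (n = 6).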

[2] = Toxicity assessed as inhibition of cell viability of UVB irradiated human HaCaT cells at 5 uM administered 2 hrs before irradiation by MTT assay; assay type: cell-based; settings: read-out: Inhibition; outline: as §1
HaCaT [3] = assay: Inhibition of TNFalpha production in UVB irradiated human HaCaT cells at 10 uM administered 2 hrs before irradiation by fluoroimmunoassay; assay type: functional
Outline: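 Confluent HaCaT cells (seeded at 2 × 10^5 cells/mL in DMEM/10% FBS) received compounds in ethanol (final ≤0.1%) 2 h before 40–50 mJ/cm² UVB. […] IC50 with 95% CI came from at least four concentrations.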

HaCaT [4] = assay: Inhibition of TNFalpha production in UVB irradiated human HaCaT cells at 5 uM administered 2 hrs before irradiation by fluoroimmunoassay; assay type: functional
Outline: (§2)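 Confluent HaCaT cells (seeded at 2 × 10^5 cells/mL in DMEM/10% FBS) received compounds in ethanol (final ≤0.1%) 2 h before 40–50 mJ/cm² UVB.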

HaCaT [5] = assay: Inhibition of TNFalpha production in UVB irradiated human HaCaT cells administered 2 hrs before irradiation by fluoroimmunoassay; assay type: functional, cell-based; settings: light or radiation study; outline: as §2
Neutrophil = assay: Antioxidant activity assessed as inhibition of reactive oxygen species generation in TPA-stimulated human neutrophils
HaCaT [6] = assay: Inhibition of NF-kappaB activation in UVB irradiated human HaCaT cells at 10 uM administered 2 hrs before irradiation by EMSA

SMILES	cytotoxicity at 2 h, 10 µM [1]	cytotoxicity at 2 h, 5 µM [2]	Inhibition (HaCaT [3])	Inhibition (HaCaT [4])	IC50 (HaCaT [5])	Activity (Neutrophil)	Activity (HaCaT [6])
CC1=CCC[C@H]2[C@](C)(Cc3cc(O)cc(SCCO)c3O)[C@@H](C)CC[C@]12C	22.5%	20.6%	–	–	–	–	–
CC1=CCC[C@H]2[C@](C)(Cc3cc(O)c(Sc4ccccc4)cc3O)[C@@H](C)CC[C@]12C	0%	0%	74.3%	53.6%	4.2 µM	Dose-dependent effect	Active
CC1=CCC[C@H]2[C@](C)(Cc3cc(O)cc(SCC(O)CO)c3O)[C@@H](C)CC[C@]12C (some centres undefined)	14%	13.6%	–	–	–	–	–
CC1=CCC[C@H]2[C@](C)(Cc3cc(O)c(Sc4ccccc4)c(Sc4ccccc4)c3O)[C@@H](C)CC[C@]12C	0%	0%	0%	0%	–	–	–
CC1=CCC[C@H]2[C@](C)(Cc3cc(O)c(SCC(O)CO)cc3O)[C@@H](C)CC[C@]12C (some centres undefined)	18.6%	12.6%	–	–	–	–	–
CC1=CCC[C@H]2[C@](C)(Cc3cc(O)c(SCCO)c(SCCO)c3O)[C@@H](C)CC[C@]12C	28.5%	18.1%	–	–	–	–	–
CC1=CCC[C@H]2[C@](C)(Cc3cc(O)cc(SCC(=O)O)c3O)[C@@H](C)CC[C@]12C	28.5%	18.3%	–	–	–	–	–
CC1=CCC[C@H]2[C@](C)(Cc3cc(O)c(Sc4ccc(C)cc4)cc3O)[C@@H](C)CC[C@]12C	0%	0%	0%	0%	–	–	–
COc1cc2ccc(=O)oc2c(O)c1O [FRAXETIN]	3.4%	0%	68.1%	58.6%	2.8 µM	–	–
CC1=CCC[C@H]2[C@](C)(Cc3cc(O)c(SCCO)cc3O)[C@@H](C)CC[C@]12C	48.4%	21.4%	–	–	–	–	–
CC1=CCC[C@H]2[C@](C)(Cc3cc(O)cc(Sc4ccc(C)cc4)c3O)[C@@H](C)CC[C@]12C	0%	0%	0%	0%	–	–	–
CC1=CCC[C@H]2[C@](C)(Cc3cc(O)c(Sc4ccc(C)cc4)c(Sc4ccc(C)cc4)c3O)[C@@H](C)CC[C@]12C	0%	0%	0%	0%	–	–	–
CC1=CCC[C@H]2[C@](C)(Cc3cc(O)cc(Sc4ccccc4)c3O)[C@@H](C)CC[C@]12C	0%	0%	92.7%	55.4%	3.7 µM	Dose-dependent effect	Active
CC1=CCC[C@H]2[C@](C)(Cc3cc(O)c(SCC(=O)O)cc3O)[C@@H](C)CC[C@]12C	13.3%	12.4%	–	–	–	–	–
